Published values from different studies.
Lines come from different studies, so protocols differ.

| SMILES | test system | conditions | AUC |
| --- | --- | --- | --- |
| C[C@@H](c1ccc2nccn2c1)n1nnc2ncc(-c3cnn(C)c3)nc21 | human, plasma | oral, 600 mg | 12800 ng·h/mL |
| CC(C)(C)OC[C@@H]1C(=O)NCCN1C(=O)C[C@H](N)Cc1cc(F)c(F)cc1F | human, plasma | oral, 5 mg, multiple doses, once daily, steady state | 94.2 ng·h/mL |
| CS(=O)(=O)CCNCc1ccc(-c2ccc3ncnc(Nc4ccc(OCc5cccc(F)c5)c(Cl)c4)c3c2)o1 | human, serum | oral, 1250 mg, single dose, fed | 27300 ng·h/mL |
| COc1cc(C(=O)NC2CCN(C)CC2)c(F)cc1Nc1ncc(C(F)(F)F)c(Oc2cccc3c2C(=O)N(C)C3)n1 | human, plasma | oral, 100 mg, multiple doses, once daily, steady state, patients | 16.3 µM·h |
| Cc1ccc(C(=O)N(CCCN)[C@@H](c2oc3cc(Cl)ccc3c(=O)c2Cc2ccccc2)C(C)C)cc1 | human, plasma | intravenous, 2 mg/m², single dose, patients, infusion | 2520 ng·h/mL |
| Cn1c(=O)oc2ccc(-c3ccc(C[C@@H](C#N)NC(=O)[C@@H]4CNCCCO4)cc3)cc21 | male human, plasma | oral, 5 mg, single dose, healthy volunteers | 0.915 µM·h |
| COc1cc(C(=O)NC2CCN(C)CC2)c(F)cc1Nc1ncc(C(F)(F)F)c(Oc2cccc3c2C(=O)N(C)C3)n1 | human, plasma | oral, 200 mg, multiple doses, once daily, steady state, patients | 43.7 µM·h |
| COc1ccc(Oc2cc(N(C)CCOc3ccc(CC4SC(=O)NC4=O)cc3)ncn2)cc1 (stereo not shown) | male human, plasma | oral, 0.5 mg, multiple doses, once daily, steady state | 333 ng·h/mL |
| NS(=O)(=O)NCCNc1nonc1C(=NO)Nc1ccc(F)c(Br)c1 | human, plasma | oral, 50 mg, multiple doses, once daily, steady state, patients | 1.58 µM·h |
| CS(=O)(=O)CCC#N | human, plasma | oral, 1000 mg, multiple doses, once daily | 723000 ng·h/mL |
